These results are taken from ChEMBL document CHEMBL5661979, “Pharmacological inhibition of BMK1 suppresses tumor growth through promyelocytic leukemia protein” (Cancer Cell, 2010).

Where only a bound is given, the exact number is not on record here.

Assay [1] concerns the target Mitogen-activated protein kinase kinase kinase 7 (Homo sapiens, UniProt O43318). The experiment in a line: Inhibition of TAK1 in human HeLa cells lysate pre incubated for 15 mins followed by ATP acyl phosphate probe addition and measured after 10 mins by LC-MS/MS analysis. In kind it is subcellular.
Assay [2] concerns the target p38 delta/gamma (Homo sapiens) (UniProt O15264+P53778). The experiment in a line: Inhibition of p38d/p38g in human HeLa cells lysate at 50 uM pre incubated for 15 mins followed by ATP acyl phosphate probe addition and measured after 10 mins by LC-MS/MS analysis relative to control. In kind it is subcellular. The conditions noted are these: time 25.0 min.
In assay [3] the target is Protein kinase C zeta type (Homo sapiens, UniProt Q05513). The experiment in a line: Inhibition of PKCzeta in human HeLa cells lysate pre incubated for 15 mins followed by ADP acyl phosphate probe addition and measured after 10 mins by LC-MS/MS analysis. In kind it is subcellular.
Assay [4] deals with T1, Mixed lineage kinase domain-like protein (Homo sapiens) (UniProt Q8NB16).
T1 sequence (whole entry): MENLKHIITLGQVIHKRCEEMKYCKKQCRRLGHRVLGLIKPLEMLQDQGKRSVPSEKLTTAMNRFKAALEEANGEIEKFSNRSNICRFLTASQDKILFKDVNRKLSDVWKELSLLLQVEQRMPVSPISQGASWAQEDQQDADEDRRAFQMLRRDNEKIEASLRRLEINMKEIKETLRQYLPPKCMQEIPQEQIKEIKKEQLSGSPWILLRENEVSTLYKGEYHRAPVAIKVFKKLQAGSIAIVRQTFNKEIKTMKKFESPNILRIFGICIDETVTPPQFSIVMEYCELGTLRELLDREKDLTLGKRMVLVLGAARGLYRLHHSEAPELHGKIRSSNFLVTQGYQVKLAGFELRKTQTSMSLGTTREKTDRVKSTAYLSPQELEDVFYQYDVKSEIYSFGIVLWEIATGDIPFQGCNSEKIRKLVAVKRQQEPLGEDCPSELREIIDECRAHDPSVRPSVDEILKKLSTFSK
The assay can be described thus: Inhibition of MLKL in human HeLa cells lysate at 50 uM pre incubated for 15 mins followed by ADP acyl phosphate probe addition and measured after 10 mins by LC-MS/MS analysis relative to control. It counts as subcellular. Conditions: time 25.0 min.

In assay [5] the target is T2, STE20-related kinase adapter protein beta (Homo sapiens) (UniProt Q9C0K7).
T2 sequence (whole entry): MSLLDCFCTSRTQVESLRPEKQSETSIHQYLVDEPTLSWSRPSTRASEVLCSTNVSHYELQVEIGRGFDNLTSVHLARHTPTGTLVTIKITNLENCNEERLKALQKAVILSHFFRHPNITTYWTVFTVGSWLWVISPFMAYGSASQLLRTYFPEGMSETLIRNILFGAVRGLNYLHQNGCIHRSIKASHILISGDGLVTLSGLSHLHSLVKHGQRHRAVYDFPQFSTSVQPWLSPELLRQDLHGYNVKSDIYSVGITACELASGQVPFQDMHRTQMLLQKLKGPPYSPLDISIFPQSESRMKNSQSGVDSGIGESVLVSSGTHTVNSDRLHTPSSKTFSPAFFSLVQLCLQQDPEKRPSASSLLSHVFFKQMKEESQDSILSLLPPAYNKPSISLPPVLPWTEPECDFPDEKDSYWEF
The experiment in a line: Inhibition of ALS2CR2 in human HeLa cells lysate at 2 uM pre incubated for 15 mins followed by ADP acyl phosphate probe addition and measured after 10 mins by LC-MS/MS analysis relative to control. The conditions noted are these: time 25.0 min. It counts as subcellular. The gist of the method:
(§1)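 HeLa cell lysates (5 mg/mL total protein) were preincubated with inhibitor at 0, 0.8, 2, 10 or 50 μM for 15 min. ATP or ADP acylphosphate probe was then added (5 μM final) for 10 min, and reactions were stopped with urea. Up to four fragment ions per kinase probe-peptide were quantified by targeted MS. % inhibition was taken relative to untreated lysate. Run in duplicate.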

The target of assay [6] is Cyclin-dependent kinase 2 (Homo sapiens, UniProt P24941). The assay can be described thus: Inhibition of CDK2 K2 site in human HeLa cells lysate at 10 uM pre incubated for 15 mins followed by ADP acyl phosphate probe addition and measured after 10 mins by LC-MS/MS analysis relative to control. In kind it is subcellular. The conditions noted are these: time 25.0 min. The method, boiled down: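 KiNativ profiling in HeLa lysate (5 mg/mL total protein). Lysate incubated 15 min with inhibitor at 50, 10, 2, 0.8 or 0 μM. ATP or ADP acylphosphate probe then added (5 μM final) and reacted 10 min. Reaction stopped with urea and analysed by targeted MS, using up to four fragment ions per kinase peptide-probe conjugate. % inhibition taken against untreated lysate. Run in duplicate.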

Assay [7] has as its target Cyclin-G-associated kinase (Homo sapiens) (UniProt O14976). The experiment in a line: Inhibition of GAK (unknown origin) assessed as remaining activity at 10 uM by ATP-competition binding assay relative to control.
Assay [8] deals with RAC-alpha serine/threonine-protein kinase (Homo sapiens, UniProt P31749). The experiment in a line: Inhibition of AKT1 in human HeLa cells lysate at 50 uM pre incubated for 15 mins followed by ATP acyl phosphate probe addition and measured after 10 mins by LC-MS/MS analysis relative to control. It counts as subcellular. Conditions: time 25.0 min. The method, boiled down:
as §1

Assay [9] concerns the target Serine/threonine-protein kinase LATS1 (Homo sapiens) (UniProt O95835). The assay can be described thus: Inhibition of LATS1 in human HeLa cells lysate at 2 uM pre incubated for 15 mins followed by ATP acyl phosphate probe addition and measured after 10 mins by LC-MS/MS analysis relative to control. In kind it is subcellular. Conditions: time 25.0 min.
Assay [10] addresses T3, Dual specificity mitogen-activated protein kinase kinase 3 (Homo sapiens) (UniProt P46734).
T3 sequence (whole entry): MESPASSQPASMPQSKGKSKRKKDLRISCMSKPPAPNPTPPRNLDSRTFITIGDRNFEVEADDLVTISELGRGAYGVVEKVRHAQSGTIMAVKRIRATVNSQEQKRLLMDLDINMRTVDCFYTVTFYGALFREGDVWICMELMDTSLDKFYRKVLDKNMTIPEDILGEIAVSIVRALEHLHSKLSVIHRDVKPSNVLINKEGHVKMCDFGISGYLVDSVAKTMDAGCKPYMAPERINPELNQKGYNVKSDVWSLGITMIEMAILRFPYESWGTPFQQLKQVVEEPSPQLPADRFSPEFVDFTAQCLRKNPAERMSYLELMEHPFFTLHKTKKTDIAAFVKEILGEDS
The experiment in a line: Inhibition of MAP2K3 in human HeLa cells lysate at 2 uM pre incubated for 15 mins followed by ADP acyl phosphate probe addition and measured after 10 mins by LC-MS/MS analysis relative to control. In kind it is subcellular. Conditions: time 25.0 min.

The target of assay [11] is Serine/threonine-protein kinase 24 (Homo sapiens, UniProt Q9Y6E0). The assay can be described thus: Inhibition of MST3 in human HeLa cells lysate pre incubated for 15 mins followed by ATP acyl phosphate probe addition and measured after 10 mins by LC-MS/MS analysis. It counts as subcellular.
Sequence of Serine/threonine-protein kinase 24 (Q9Y6E0 whole entry): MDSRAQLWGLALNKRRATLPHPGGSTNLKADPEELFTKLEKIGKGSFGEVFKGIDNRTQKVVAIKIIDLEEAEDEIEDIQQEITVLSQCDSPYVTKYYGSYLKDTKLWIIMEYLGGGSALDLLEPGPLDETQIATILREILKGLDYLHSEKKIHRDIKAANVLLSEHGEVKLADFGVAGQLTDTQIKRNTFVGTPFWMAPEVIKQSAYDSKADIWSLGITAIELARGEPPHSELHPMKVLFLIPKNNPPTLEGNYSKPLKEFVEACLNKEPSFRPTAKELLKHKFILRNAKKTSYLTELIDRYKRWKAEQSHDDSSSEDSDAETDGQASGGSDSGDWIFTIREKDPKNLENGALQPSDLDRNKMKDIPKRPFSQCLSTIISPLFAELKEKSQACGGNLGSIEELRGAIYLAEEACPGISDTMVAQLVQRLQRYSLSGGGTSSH

Sequence of RAC-alpha serine/threonine-protein kinase (P31749 whole entry): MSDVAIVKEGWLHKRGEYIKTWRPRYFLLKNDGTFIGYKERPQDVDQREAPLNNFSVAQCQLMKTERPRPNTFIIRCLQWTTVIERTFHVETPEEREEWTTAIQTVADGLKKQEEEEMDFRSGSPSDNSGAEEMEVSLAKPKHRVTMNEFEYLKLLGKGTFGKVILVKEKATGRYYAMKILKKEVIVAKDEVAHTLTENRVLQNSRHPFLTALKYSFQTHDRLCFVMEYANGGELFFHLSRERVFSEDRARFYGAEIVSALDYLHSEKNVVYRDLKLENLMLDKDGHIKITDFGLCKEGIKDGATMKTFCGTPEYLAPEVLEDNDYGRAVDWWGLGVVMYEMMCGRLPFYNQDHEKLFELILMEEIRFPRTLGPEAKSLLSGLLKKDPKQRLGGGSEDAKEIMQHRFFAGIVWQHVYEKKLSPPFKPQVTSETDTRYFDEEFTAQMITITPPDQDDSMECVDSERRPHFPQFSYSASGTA
Sequence of Mitogen-activated protein kinase kinase kinase 7 (O43318 whole entry): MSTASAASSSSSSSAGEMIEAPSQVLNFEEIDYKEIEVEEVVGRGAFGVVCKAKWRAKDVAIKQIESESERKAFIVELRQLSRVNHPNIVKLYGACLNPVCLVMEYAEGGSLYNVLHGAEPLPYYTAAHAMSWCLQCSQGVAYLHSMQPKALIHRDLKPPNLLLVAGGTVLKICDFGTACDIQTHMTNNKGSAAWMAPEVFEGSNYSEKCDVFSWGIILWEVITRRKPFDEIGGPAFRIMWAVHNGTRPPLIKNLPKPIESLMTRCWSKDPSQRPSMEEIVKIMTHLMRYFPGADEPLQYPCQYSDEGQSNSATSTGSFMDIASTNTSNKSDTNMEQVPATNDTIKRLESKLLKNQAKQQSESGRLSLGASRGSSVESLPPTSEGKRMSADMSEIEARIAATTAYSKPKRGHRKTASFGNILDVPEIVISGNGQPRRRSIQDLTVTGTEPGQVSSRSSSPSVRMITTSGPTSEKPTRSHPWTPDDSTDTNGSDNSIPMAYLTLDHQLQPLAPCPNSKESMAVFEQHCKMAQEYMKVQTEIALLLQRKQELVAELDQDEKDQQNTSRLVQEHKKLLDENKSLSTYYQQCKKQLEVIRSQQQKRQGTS
Sequence of Cyclin-G-associated kinase (Homo sapiens) (O14976 whole entry): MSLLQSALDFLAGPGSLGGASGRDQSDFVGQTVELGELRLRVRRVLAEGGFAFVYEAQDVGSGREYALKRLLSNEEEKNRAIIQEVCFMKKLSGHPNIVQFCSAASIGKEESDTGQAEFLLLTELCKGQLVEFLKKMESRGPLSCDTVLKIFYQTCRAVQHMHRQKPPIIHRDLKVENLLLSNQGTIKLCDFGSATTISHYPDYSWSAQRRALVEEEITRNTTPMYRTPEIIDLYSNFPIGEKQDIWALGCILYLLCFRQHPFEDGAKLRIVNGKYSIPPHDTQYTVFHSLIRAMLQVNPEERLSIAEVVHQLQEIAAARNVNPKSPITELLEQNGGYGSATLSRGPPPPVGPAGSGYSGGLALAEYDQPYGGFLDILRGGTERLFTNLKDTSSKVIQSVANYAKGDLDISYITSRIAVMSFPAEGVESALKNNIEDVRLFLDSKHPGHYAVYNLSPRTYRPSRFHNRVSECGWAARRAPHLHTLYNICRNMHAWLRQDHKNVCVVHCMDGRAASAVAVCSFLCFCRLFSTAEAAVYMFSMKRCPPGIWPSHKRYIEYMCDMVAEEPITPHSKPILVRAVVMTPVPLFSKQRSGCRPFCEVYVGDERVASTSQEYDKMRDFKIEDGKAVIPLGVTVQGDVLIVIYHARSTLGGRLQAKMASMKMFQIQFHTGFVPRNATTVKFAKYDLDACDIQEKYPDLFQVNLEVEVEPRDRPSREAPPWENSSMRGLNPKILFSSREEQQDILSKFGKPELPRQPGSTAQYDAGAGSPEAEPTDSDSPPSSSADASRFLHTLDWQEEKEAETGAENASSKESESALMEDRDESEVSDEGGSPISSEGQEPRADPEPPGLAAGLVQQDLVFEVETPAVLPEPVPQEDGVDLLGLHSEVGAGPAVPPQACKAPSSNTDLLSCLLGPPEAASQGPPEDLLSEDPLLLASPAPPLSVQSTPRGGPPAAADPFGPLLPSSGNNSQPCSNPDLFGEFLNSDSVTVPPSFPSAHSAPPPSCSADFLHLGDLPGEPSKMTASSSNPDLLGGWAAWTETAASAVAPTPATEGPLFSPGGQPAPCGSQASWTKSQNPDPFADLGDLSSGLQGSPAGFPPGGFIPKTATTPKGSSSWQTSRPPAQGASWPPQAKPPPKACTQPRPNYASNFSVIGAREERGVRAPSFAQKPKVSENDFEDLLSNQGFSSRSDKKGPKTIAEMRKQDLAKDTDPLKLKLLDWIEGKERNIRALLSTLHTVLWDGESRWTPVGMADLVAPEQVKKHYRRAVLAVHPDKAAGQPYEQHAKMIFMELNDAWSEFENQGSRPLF
Sequence of Protein kinase C zeta type (Q05513 whole entry, the tested form may be a part): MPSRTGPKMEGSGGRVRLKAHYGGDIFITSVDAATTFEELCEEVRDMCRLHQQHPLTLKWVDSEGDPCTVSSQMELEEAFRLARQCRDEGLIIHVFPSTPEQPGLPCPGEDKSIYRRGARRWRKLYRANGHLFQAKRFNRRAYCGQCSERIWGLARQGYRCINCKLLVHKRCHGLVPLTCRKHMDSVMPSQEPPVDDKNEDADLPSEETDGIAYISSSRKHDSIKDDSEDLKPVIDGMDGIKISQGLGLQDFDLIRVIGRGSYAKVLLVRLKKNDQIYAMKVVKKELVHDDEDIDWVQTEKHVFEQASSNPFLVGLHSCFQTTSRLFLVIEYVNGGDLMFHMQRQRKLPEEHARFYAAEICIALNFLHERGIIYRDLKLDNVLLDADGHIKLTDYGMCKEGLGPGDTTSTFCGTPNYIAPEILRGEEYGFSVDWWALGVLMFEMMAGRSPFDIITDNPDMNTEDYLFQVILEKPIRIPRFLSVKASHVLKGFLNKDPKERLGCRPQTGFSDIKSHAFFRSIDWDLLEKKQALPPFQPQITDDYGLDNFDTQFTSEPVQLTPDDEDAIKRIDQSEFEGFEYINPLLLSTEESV
Sequence of Serine/threonine-protein kinase LATS1 (Homo sapiens) (O95835 whole entry): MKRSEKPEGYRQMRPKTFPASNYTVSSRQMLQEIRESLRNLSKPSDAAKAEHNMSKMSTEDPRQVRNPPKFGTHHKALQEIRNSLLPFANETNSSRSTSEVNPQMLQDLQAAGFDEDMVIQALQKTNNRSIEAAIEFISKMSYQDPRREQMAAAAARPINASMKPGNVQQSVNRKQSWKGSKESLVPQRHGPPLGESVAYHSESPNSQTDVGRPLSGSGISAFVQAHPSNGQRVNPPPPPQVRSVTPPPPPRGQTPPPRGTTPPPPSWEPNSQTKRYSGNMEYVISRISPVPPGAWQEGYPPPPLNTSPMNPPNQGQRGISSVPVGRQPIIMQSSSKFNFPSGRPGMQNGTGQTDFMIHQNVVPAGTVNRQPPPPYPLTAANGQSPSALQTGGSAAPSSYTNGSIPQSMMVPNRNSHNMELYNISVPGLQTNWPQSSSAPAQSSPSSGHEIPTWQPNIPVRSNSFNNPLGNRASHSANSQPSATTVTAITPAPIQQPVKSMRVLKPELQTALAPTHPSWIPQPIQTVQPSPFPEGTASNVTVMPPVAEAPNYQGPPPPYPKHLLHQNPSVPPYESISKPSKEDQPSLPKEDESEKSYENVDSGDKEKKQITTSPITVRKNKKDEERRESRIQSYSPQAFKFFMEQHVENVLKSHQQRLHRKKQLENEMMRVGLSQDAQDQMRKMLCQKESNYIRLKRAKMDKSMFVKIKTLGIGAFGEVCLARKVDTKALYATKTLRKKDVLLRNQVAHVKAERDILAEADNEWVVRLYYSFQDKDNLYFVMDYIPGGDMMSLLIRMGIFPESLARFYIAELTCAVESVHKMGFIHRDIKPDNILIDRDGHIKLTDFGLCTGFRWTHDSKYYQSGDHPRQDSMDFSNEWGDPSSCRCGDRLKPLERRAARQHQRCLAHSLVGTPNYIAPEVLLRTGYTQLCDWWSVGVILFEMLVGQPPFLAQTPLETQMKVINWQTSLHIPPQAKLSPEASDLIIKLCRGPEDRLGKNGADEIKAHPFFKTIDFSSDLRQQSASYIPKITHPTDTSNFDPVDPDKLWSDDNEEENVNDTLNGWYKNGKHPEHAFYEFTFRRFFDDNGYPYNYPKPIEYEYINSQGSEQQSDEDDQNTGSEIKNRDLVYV

A word on the IC50: it is the concentration that gives 50% inhibition. For orientation: inhibition means the drop in the measured response relative to a control, in per cent. With `CCOc1cc(N2CCC(O)CC2)ccc1Nc1ncc2c(n1)N(C)c1ccccc1C(=O)N2C`, the IC50 in assay [1], in assay [3] and in assay [11] was over 50 µM throughout. In addition, the inhibition in assay [2] was 37.2%; in assay [4], -6.7%; in assay [5] it was 17%; in assay [6], -7.5%; in assay [8] it was 15.4%; in assay [9], 5.7%. The inhibition in assay [10] worked out at 7.5%. In addition, the Activity in assay [7] is 31%.
